Reference: ChEMBL document CHEMBL1148398, “Design, synthesis, and biological evaluation of thio-containing compounds with serum HDL-cholesterol-elevating properties” (2004)

Columns and labels:
Rattus norvegicus [1] = assay: Effect of compound on serum high-density lipoprotein cholesterol concentration in chow-fed male rats at a dose of 5 mg/kg/day; format: functional, organism-based
Method in brief: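 Separate dose-response study in male Sprague–Dawley CD rats, 60–80 g, on chow. Oral gavage once daily for 4 days in 1.3% Tween 80 / 0.25% CMC; fasted overnight, bled 24 h after last dose. Apo-A1 by ELISA with rabbit anti-rat primary, alkaline phosphatase-conjugated anti-rabbit IgG and p-nitrophenyl phosphate substrate. HDL-C by FPLC fractionation. Mean ± SEM, six per group.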

Rattus norvegicus [2] = assay: Effect of compound on very low-density lipoprotein cholesterol levels in 5th group of normal chow-fed male rats after a dose of 20 mg/kg/day; format: functional, organism-based
Method in brief: (§1)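 Male Sprague–Dawley CD rats (60–80 g) on Purina 5001 chow with a reverse 12 h light/dark cycle. Dosed once daily by oral gavage for 4 days, suspended in 1.3% Tween 80 / 0.25% CMC. Fasted overnight and bled 24 h after the last dose. Serum TC and glycerol-blanked TG measured enzymatically; VLDL-C by FPLC fractionation with cholesterol assay. n=6, mean ± SEM.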

Cricetinae gen. sp. [3] = assay: Effect of compound on triglycerides level in 1st group of cholesterol-fed male hamsters at 3 mg/kg/day after 14 days of treatment; conditions: Mesocricetus auratus
Rattus norvegicus [4] = assay: Effect of compound on very low-density lipoprotein cholesterol levels in 7th group of normal chow-fed male rats after a dose of 100 mg/kg/day; format: functional, organism-based; method in brief: as §1
Rattus norvegicus [5] = assay: Effect of compound on total plasma cholesterol levels in 4th group of normal chow-fed male rats after a dose of 10 mg/kg/day; format: functional, organism-based; method in brief: as §1
Rattus norvegicus [6] = assay: Effect of compound on liver weight in 3rd group of normal chow-fed male rats after a dose of 5 mg/kg/day; format: functional
Method in brief: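 Male Sprague–Dawley CD rats, 60–80 g, on chow with a reverse 12 h light/dark cycle. Given one oral gavage dose daily for 4 days, suspended in 1.3% Tween 80/0.25% CMC. Fasted overnight and sacrificed 24 h after the last dose for blood and liver. Serum liver enzymes read on a clinical analyzer. Six per group, mean ± SEM.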

Cricetinae gen. sp. [7] = assay: Effect of compound on thyroxine levels in 2nd group of cholesterol-fed male hamsters at 10 mg/kg/day after 14 days of treatment; conditions: Mesocricetus auratus
Rattus norvegicus [8] = assay: Effect of compound on thyroxine levels in 5th group of normal chow-fed male rats after a dose of 20 mg/kg/day; format: functional, organism-based
Method in brief: (§2)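 Male Sprague–Dawley CD rats, 60–80 g, on standard chow with reverse 12 h light/dark cycle. One oral gavage dose daily for 4 days, suspended in 1.3% Tween 80 and 0.25% CMC. Fasted overnight; sacrificed 24 h after the last dose. Serum TC on clinical analyzer, lipoproteins by FPLC with cholesterol per fraction, T4 on analyzer. Mean ± SEM, six rats per group.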

Rattus norvegicus [9] = assay: Effect of compound on thyroxine levels in 4th group of normal chow-fed male rats after a dose of 10 mg/kg/day; format: functional, organism-based; method in brief: as §2
Cricetinae gen. sp. [10] = assay: Percent change in low-density lipoprotein cholesterol following oral administration of compound in hypercholesterolemic hamsters at 100 mg/kg/day for 14 days; format: functional
Method in brief: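 Male Syrian Golden hamsters pre-fed chow plus 0.25% cholesterol for 2 weeks and kept on it. Dosed 100 mg/kg/day by oral gavage in 2% Tween 80/saline for 14 days. Serum total cholesterol and glycerol-blanked triglycerides read enzymatically; lipoproteins separated by FPLC with cholesterol measured in each fraction. % change versus vehicle controls; six per group, p < 0.05.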

Rattus norvegicus [11] = assay: Effect of compound on alkaline phosphatase (ALKP) levels in 6th group of normal chow-fed male rats after a dose of 50 mg/kg/day; format: functional, organism-based
Method in brief: (§3)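 Male Sprague–Dawley CD rats (60–80 g) on standard chow under a reversed 12 h light/dark cycle. Compound was suspended in 1.3% Tween 80/0.25% CMC and given as a single daily oral gavage dose for 4 days. Rats were fasted overnight and killed 24 h after the last dose. Serum ALT, AST, ALKP and LDH were read on a clinical analyzer. Weight gain was start versus end weight. Mean ± SEM, n = 6.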

[12] = Effect on serum lipids in 3rd group of cholesterol-fed male hamsters at 30 mg/kg/day after 14 days of treatment was evaluated as ratio of total cholesterol levels to high-density lipoprotein cholesterol levels; format: functional
Method in brief: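 Male Syrian Golden hamsters on chow plus 0.25% cholesterol, 2 weeks before and during dosing. Oral gavage for 14 days in 2% Tween 80/saline. Fasted 4 h before sacrifice. Serum total cholesterol measured enzymatically; HDL-C from cholesterol in FPLC lipoprotein fractions; TC/HDL-C ratio calculated. Six per group, mean ± SEM.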

Cricetinae gen. sp. [13] = assay: Effect of compound on high-density lipoprotein cholesterol levels in 2nd group of cholesterol-fed male hamsters at 10 mg/kg/day after 14 days of treatment; format: functional, organism-based
Rattus norvegicus [14] = assay: Effect of compound on thyroxine levels in 7th group of normal chow-fed male rats after a dose of 100 mg/kg/day; format: functional, organism-based; method in brief: as §2
Rattus norvegicus [15] = assay: Effect of compound on high-density lipoprotein cholesterol levels in 7th group of normal chow-fed male rats after a dose of 100 mg/kg/day; format: functional, organism-based
Rattus norvegicus [16] = assay: Effect of compound on lactic dehydrogenase (LDH) levels in 1st group of normal chow-fed male rats after a dose of 1 mg/kg/day; format: functional, organism-based; method in brief: as §3
Rattus norvegicus [17] = assay: Effect of compound on triglycerides level in 3rd group of normal chow-fed male rats after a dose of 5 mg/kg/day; format: functional, organism-based; method in brief: as §1
Rattus norvegicus [18] = assay: Effect of compound on gain in body weight in 1st group of normal chow-fed male rats after a dose of 1 mg/kg/day; format: functional; method in brief: as §3
Rattus norvegicus [19] = assay: Effect of compound on gain in body weight in 5th group of normal chow-fed male rats after a dose of 20 mg/kg/day; format: functional; method in brief: as §3
Rattus norvegicus [20] = assay: Effect of compound on triglycerides level in 2nd group of normal chow-fed male rats after a dose of 2 mg/kg/day; format: functional, organism-based; method in brief: as §1
Rattus norvegicus [21] = assay: Percent change in total plasma cholesterol following oral administration of compound in normal chow-fed rats at 100 mg/kg/day for 4 days; format: functional
Method in brief: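 Chow-fed male Sprague–Dawley CD rats, 60–80 g, gavaged 100 mg/kg/day for 4 days in 1.3% Tween 80/0.25% CMC. Fasted overnight, bled 24 h after the last dose. Total cholesterol and glycerol-blanked triglycerides read enzymatically; lipoproteins by FPLC with cholesterol per fraction. % change versus control; six per group, p < 0.05.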

Cricetinae gen. sp. [22] = assay: Effect of compound on very low-density lipoprotein cholesterol levels in 3rd group of cholesterol-fed male hamsters at 30 mg/kg/day after 14 days of treatment; conditions: Mesocricetus auratus
Cricetinae gen. sp. [23] = assay: Effect of compound on very low-density lipoprotein cholesterol levels in 2nd group of cholesterol-fed male hamsters at 10 mg/kg/day after 14 days of treatment; conditions: Mesocricetus auratus
Cricetinae gen. sp. [24] = assay: Effect of compound on high-density lipoprotein cholesterol levels in 4th group of cholesterol-fed male hamsters at 100 mg/kg/day after 14 days of treatment; conditions: Mesocricetus auratus
Rattus norvegicus [25] = assay: Effect of compound on lactic dehydrogenase (LDH) levels in 3rd group of normal chow-fed male rats after a dose of 5 mg/kg/day; format: functional, organism-based; method in brief: as §3

## CCN1CC(=O)N(c2cc(Cl)ccc2C)C1=S
Rattus norvegicus [1]
  Serum level: 52.4 mg/dL
Rattus norvegicus [2]
  Serum level: 5.3 mg/dL
Cricetinae gen. sp. [3]
  Serum level: 431 mg/dL
Rattus norvegicus [4]
  Serum level: 5.7 mg/dL
Rattus norvegicus [5]
  Serum level: 85 mg/dL
Rattus norvegicus [6]
  Liver weight: 7.2 g
Cricetinae gen. sp. [7]
  Serum level: 5.73 µg/dL
Rattus norvegicus [8]
  Serum level: 4.05 µg/dL
Rattus norvegicus [9]
  Serum level: 3.98 µg/dL
Cricetinae gen. sp. [10]
  Change: -30.1%
Rattus norvegicus [11]
  Level: 330 U l-1
[12]
  Ratio: 2.39
Cricetinae gen. sp. [13]
  Serum level: 133 mg/dL
Rattus norvegicus [14]
  Serum level: 3.4 µg/dL
Rattus norvegicus [15]
  Serum level: 76 mg/dL
Rattus norvegicus [16]
  Level: 724 U l-1
Rattus norvegicus [17]
  Serum level: 18 mg/dL
Rattus norvegicus [18]
  Body weight: 26.3 g
Rattus norvegicus [19]
  Body weight: 30.3 g
Rattus norvegicus [20]
  Serum level: 15 mg/dL
Rattus norvegicus [21]
  Change: 72.8%
Cricetinae gen. sp. [22]
  Serum level: 91 mg/dL
Cricetinae gen. sp. [23]
  Serum level: 102 mg/dL
Cricetinae gen. sp. [24]
  Serum level: 191 mg/dL
Rattus norvegicus [25]
  Level: 743 U l-1
